Assay results reported in ChEMBL document CHEMBL1142064, “Concentration-dependent effects of caspofungin on the metabolic activity of Aspergillus species” (2007).

Assays:
Type in all cases: functional
Aspergillus flavus [1] = assay: Metabolic activity of Aspergillus flavus at 8 ug/ml by XTT assay relative to control
How it was run: (§1)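 Optimized XTT read-out (100 μg/ml XTT, 6.25 μM menadione, 2 h at 37°C) applied after 48 h caspofungin exposure. Percent metabolic activity in the 8 μg/ml well, calculated as background-corrected absorbance (450/630 nm) relative to the drug-free control. Compared within each species against the value at the concentration giving the lowest activity.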

Aspergillus terreus [2] = assay: Metabolic activity of Aspergillus terreus determined as X-MEC relative to control
How it was run: (§2)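 X-MEC: lowest caspofungin concentration whose percent metabolic activity (optimized XTT, 100 μg/ml XTT, 6.25 μM menadione, 2 h, after 48 h incubation) is at or below a species-specific cutoff. Cutoffs were tested in 5% steps around the species median activity at the microscopic MEC and chosen for best ±1 dilution agreement with the microscopic MEC.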

Aspergillus fumigatus [3] = assay: Metabolic activity of Aspergillus fumigatus at 0.75 ug/ml after 2 hrs by XTT assay relative to control
How it was run: (§3)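 Wells from the 48 h caspofungin microdilution (0.008 to 8 μg/ml) were read right after microscopic MEC reading. XTT plus menadione was added to final 100 μg/ml XTT and 6.25 μM menadione, then incubated 2 h at 37°C and shaken. Absorbance read at 450 nm with 630 nm reference. Percent metabolic activity = background-subtracted drug well / background-subtracted drug-free control × 100. Triplicate.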

Aspergillus flavus [4] = assay: Metabolic activity of Aspergillus flavus at 2 ug /ml after 2 hrs by XTT assay relative to control; how it was run: as §3
Aspergillus fumigatus [5] = assay: Antifungal activity against Aspergillus fumigatus after 48 hrs; conditions: read-out: MEC
How it was run: (§4)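 Broth microdilution following CLSI M38-A in RPMI 1640 with l-glutamine, no bicarbonate, buffered to pH 7.0 with 0.165 M MOPS. Caspofungin twofold dilutions, 0.008 to 8 μg/ml final. Inoculum 2.5 × 10⁴ conidia/ml of clinical isolates. Incubation 37°C for 48 h. MEC read microscopically as the lowest concentration giving short, stubby, highly branched hyphae. Run in triplicate.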

Aspergillus terreus [6] = assay: Metabolic activity of Aspergillus terreus at 0.5 ug/ml after 2 hrs by XTT assay relative to control; how it was run: as §3
Aspergillus terreus [7] = assay: Metabolic activity of Aspergillus terreus at 8 ug/ml by XTT assay relative to control; how it was run: as §1
Aspergillus terreus [8] = assay: Metabolic activity of Aspergillus terreus by XTT assay relative to control; how it was run: as §3
Aspergillus flavus [9] = assay: Metabolic activity of Aspergillus flavus determined as X-MEC relative to control; how it was run: as §2
Aspergillus terreus [10] = assay: Antifungal activity against Aspergillus terreus after 48 hrs; conditions: read-out: MEC; how it was run: as §4
Aspergillus flavus [11] = assay: Metabolic activity of Aspergillus flavus at 0.25 ug /ml using after 2 hrs by XTT assay relative to control; how it was run: as §3
Aspergillus fumigatus [12] = assay: Metabolic activity of Aspergillus fumigatus by XTT assay relative to control; how it was run: as §3
Aspergillus fumigatus [13] = assay: Metabolic activity of Aspergillus fumigatus at 8 ug/ml by XTT assay relative to control; how it was run: as §1
Aspergillus flavus [14] = assay: Antifungal activity against Aspergillus flavus after 48 hrs; conditions: read-out: MEC; how it was run: as §4
Aspergillus fumigatus [15] = assay: Metabolic activity of Aspergillus fumigatus determined as X-MEC relative to control; how it was run: as §2
Aspergillus terreus [16] = assay: Metabolic activity of Aspergillus terreus at 1 ug/ml after 2 hrs by XTT assay relative to control; how it was run: as §3
Aspergillus fumigatus [17] = assay: Metabolic activity of Aspergillus fumigatus at 0.5 ug/ml after 2 hrs by XTT assay relative to control; how it was run: as §3

CC[C@H](C)C[C@H](C)CCCCCCCCC(=O)N[C@H]1C[C@@H](O)[C@@H](NCCN)NC(=O)[C@@H]2[C@@H](O)CCN2C(=O)[C@H]([C@H](O)CCN)NC(=O)[C@H]([C@H](O)[C@@H](O)c2ccc(O)cc2)NC(=O)[C@@H]2C[C@@H](O)CN2C(=O)[C@H]([C@@H](C)O)NC1=O [CASPOFUNGIN]
Activity (Aspergillus flavus [1]): 20%
Activity (Aspergillus terreus [2]): 65%
Activity (Aspergillus fumigatus [3]): 28%
Activity (Aspergillus flavus [4]): 17%
minimal effective concentration (Aspergillus fumigatus [5]): 0.5 µg/mL
Activity (Aspergillus terreus [6]): 53%
Activity (Aspergillus terreus [7]): 57%
MMC (Aspergillus terreus [8]): 1 µg/mL
Activity (Aspergillus flavus [9]): 40%
minimal effective concentration (Aspergillus terreus [10]): 0.5 µg/mL
Activity (Aspergillus flavus [11]): 25%
MMC (Aspergillus fumigatus [12]): 0.75 µg/mL
Activity (Aspergillus fumigatus [13]): 51%
minimal effective concentration (Aspergillus flavus [14]): 0.25 µg/mL
Activity (Aspergillus fumigatus [15]): 60%
Activity (Aspergillus terreus [16]): 38%
Activity (Aspergillus fumigatus [17]): 42%
